Measurements: paper PMC4784479 (Arthritis & rheumatology (Hoboken, N.J.), 2015)
*1 amine or outer side, *2 acyl side, *3 side chain or, on linkers, in order; H or OH if unused. Where a SMILES comes first, the peptide text is derived from it. Bridges are numbered along the chain shown (N, C = ends). Where no end group is shown, it is not given here. [ ]: non-standard residue; d: D form. X1 = O=C(O)C[C@@H](C(=O)[*:2])N(CCCCN[*:3])[*:1]; X2 = C[C@@H](C(=O)[*:2])N(CCCCN[*:3])[*:1]; CO = O=C([*:1])[*:2]

Experiments:
[1] = biological target: T1, SE-activated NO signaling (Mus musculus, UniProt P14211); assay: SE ligand-activated NO signaling assay; assay type: cell-based; settings: Linear DKCLA 170 μM, SE ligand 65–79*0401 57 μM, Fig. 1F
T1 sequence (P14211 18-416): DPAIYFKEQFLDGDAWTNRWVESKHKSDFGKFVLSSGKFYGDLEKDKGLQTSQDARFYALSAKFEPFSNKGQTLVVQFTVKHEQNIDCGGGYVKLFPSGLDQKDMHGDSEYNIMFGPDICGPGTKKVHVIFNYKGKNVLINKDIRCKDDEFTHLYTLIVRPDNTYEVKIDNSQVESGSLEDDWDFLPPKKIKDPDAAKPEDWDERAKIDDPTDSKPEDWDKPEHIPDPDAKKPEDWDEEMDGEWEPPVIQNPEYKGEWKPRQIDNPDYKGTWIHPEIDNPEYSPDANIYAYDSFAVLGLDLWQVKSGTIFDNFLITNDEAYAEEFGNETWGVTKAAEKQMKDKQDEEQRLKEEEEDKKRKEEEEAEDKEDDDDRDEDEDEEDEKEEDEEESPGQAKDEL

[2] = biological target: T2, recombinant mouse CRT (Mus musculus, UniProt P14211); assay: SPR direct interaction with CRT; assay type: binding; settings: immobilized recombinant CRT, Fig. 1A
T2 sequence (P14211 18-416): T1 sequence (P14211 18-416)
Procedure, shortened: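 Direct binding was measured by SPR on a CM5 chip preconditioned with NaOH, HCl and SDS pulses and activated with EDC/NHS. Recombinant mouse CRT was amine-coupled at 100 μg/ml (about 5500 RU), then ethanolamine-blocked. Analytes were injected at various concentrations at 25°C and 10 μl/min in HEPES pH 7.4 buffer with KCl, CaCl2, ZnCl2 and P-20. Signal was read in real time as resonance units.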

[3] = test system: primary mouse BMCs; assay: In vitro OC differentiation, primary mouse BMCs; assay type: cell-based; settings: SE ligand 65–79*0401 29 μM, Fig. 1J
Procedure, shortened: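 Primary bone marrow cells from mouse femurs and tibias were plated at 2 × 10^5/well in MEM with 10% FBS and penicillin/streptomycin. They received 10 ng/ml M-CSF alone for 2 d, then 4 d more with 10 ng/ml M-CSF plus 20 ng/ml RANKL, with or without SE ligand 65–79*0401 (29 μM). Cultures were fixed and TRAP-stained. TRAP-positive cells with more than three nuclei were counted. Results are mean ± SEM; Student's t-test.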

[4] = test system: DBA/1 mice with CIA; assay: Collagen-induced arthritis; assay type: in vivo, mouse; settings: disease amelioration at ng/kg-range doses; comparison with ref 24–26

| Compound | Inhibition of SE ligand-activated NO signaling [1] | Interaction with CRT (SPR) [2] | Incremental SE-activated OC differentiation [3] | In vivo potency in CIA relative to emerging drugs (mg/kg-range doses) [4] |
| --- | --- | --- | --- | --- |
| Ac-DKCLA (N-terminus assumed) [DKCLA] | specifically blocked SE ligand-activated NO signaling | interacted with CRT | – | – |
| CC(C)C[C@@H]1NC(=O)[C@H](CS)NC(=O)[C@H](CCCCN)NC(=O)[C@H](CC(=O)O)N(C(=O)[C@@H](N)Cc2c[nH]c3ccccc23)CCCCNC(=O)NCCCCN([C@@H](C)C(N)=O)C1=O [HS(4–4)c Trp] (H-W[X1]KCL[X2]-NH2; linker 2-6 via CO; N-terminus and C-terminus assumed) | – | – | significantly inhibited | 1,000,000 fold |
